Laboratory results published in ChEMBL document CHEMBL5247578, “Effective synthesis of benzimidazoles-imidazo[1,2-a]pyrazine conjugates: A comparative study of mono-and bis-benzimidazoles for antitumor activity” (Eur J Med Chem, 2019).

Tests used:
NCI/ADR-RES = assay: Antiproliferative activity against human NCI/ADR-RES cells assessed as cell growth inhibition at 10 uM incubated for 48 hrs by sulforhodamine B assay relative to control; assay type: functional
Procedure, shortened: (§1)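 NCI-60 single-dose screen at 10^-5 M. Cells grown in RPMI 1640 with 5% FBS and 2 mM L-glutamine, plated at 5,000–40,000 cells/well, and preincubated 24 h. Drug (DMSO stock) added and incubated 48 h at 37 °C, 5% CO2. Adherent cells fixed with cold TCA, stained with 0.4% SRB in 1% acetic acid, dye solubilized in 10 mM trizma base, A515 read. Percent growth taken against time-zero and untreated control.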

[1] = n-Octanol/phosphate buffer partition coefficient, logP of the compound at pH 7.4 incubated for 85 mins by shake-flask method; assay type: physicochemical
Procedure, shortened: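 Octanol–water partition by shake-flask: n-octanol with 0.15 M phosphate buffer pH 7.4 at 10:1 volumes. Buffer-phase absorbance read before mixing, then shaken 50 min and centrifuged at 2500 rpm for 35 min. Buffer absorbance read again; P = (Ai−Af)/Af × Vw/Vo.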

T47D = assay: Antiproliferative activity against human T47D cells assessed as cell growth inhibition at 10 uM incubated for 48 hrs by sulforhodamine B assay relative to control; assay type: functional; procedure, shortened: as §1
SK-MEL-5 = assay: Antiproliferative activity against human SK-MEL-5 cells assessed as cell growth inhibition at 10 uM incubated for 48 hrs by sulforhodamine B assay relative to control; assay type: functional; procedure, shortened: as §1
MDA-MB-468 = assay: Antiproliferative activity against human MDA-MB-468 cells assessed as cell growth inhibition at 10 uM incubated for 48 hrs by sulforhodamine B assay relative to control; assay type: functional; procedure, shortened: as §1
NCI-H460 = assay: Antiproliferative activity against human NCI-H460 cells assessed as cell growth inhibition at 10 uM incubated for 48 hrs by sulforhodamine B assay relative to control; assay type: functional; procedure, shortened: as §1
LOX IMVI = assay: Antiproliferative activity against human LOX IMVI cells assessed as cell growth inhibition at 10 uM incubated for 48 hrs by sulforhodamine B assay relative to control; assay type: functional; procedure, shortened: as §1
CCRF-CEM = assay: Antiproliferative activity against human CCRF-CEM cells assessed as cell growth inhibition at 10 uM incubated for 48 hrs by sulforhodamine B assay relative to control; assay type: functional
Procedure, shortened: (§2)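 Single-dose NCI-60 prescreen at 10^-5 M. Cells in RPMI 1640 with 5% FBS and 2 mM L-glutamine, seeded 5,000–40,000 cells/well with 24 h preincubation, then drug exposure for 48 h at 37 °C under 5% CO2. Growth read by SRB staining of TCA-fixed cells at 515 nm against time-zero and untreated controls. Negative growth values denote cell kill.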

NCI-H23 = assay: Antiproliferative activity against human NCI-H23 cells assessed as cell growth inhibition at 10 uM incubated for 48 hrs by sulforhodamine B assay relative to control; assay type: functional; procedure, shortened: as §1
NCI-H522 = assay: Antiproliferative activity against human NCI-H522 cells assessed as cell growth inhibition at 10 uM incubated for 48 hrs by sulforhodamine B assay relative to control; assay type: functional; procedure, shortened: as §1
IGROV-1 = assay: Antiproliferative activity against human IGROV-1 cells assessed as cell growth inhibition at 10 uM incubated for 48 hrs by sulforhodamine B assay relative to control; assay type: functional; procedure, shortened: as §1
SR = assay: Antiproliferative activity against human SR cells assessed as cell growth inhibition at 10 uM incubated for 48 hrs by sulforhodamine B assay relative to control; assay type: functional; procedure, shortened: as §1
NCI-H322M = assay: Antiproliferative activity against human NCI-H322M cells assessed as cell growth inhibition at 10 uM incubated for 48 hrs by sulforhodamine B assay relative to control; assay type: functional; procedure, shortened: as §1
M14 = assay: Antiproliferative activity against human M14 cells assessed as cell growth inhibition at 10 uM incubated for 48 hrs by sulforhodamine B assay relative to control; assay type: functional; procedure, shortened: as §1
Hs-578T = assay: Antiproliferative activity against human Hs-578T cells assessed as cell growth inhibition at 10 uM incubated for 48 hrs by sulforhodamine B assay relative to control; assay type: functional; procedure, shortened: as §1
K562 = assay: Antiproliferative activity against human K562 cells assessed as cell growth inhibition at 10 uM incubated for 48 hrs by sulforhodamine B assay relative to control; assay type: functional; procedure, shortened: as §1
OVCAR-8 = assay: Antiproliferative activity against human OVCAR-8 cells assessed as cell growth inhibition at 10 uM incubated for 48 hrs by sulforhodamine B assay relative to control; assay type: functional; procedure, shortened: as §1
KM12 = assay: Antiproliferative activity against human KM12 cells assessed as cell growth inhibition at 10 uM incubated for 48 hrs by sulforhodamine B assay relative to control; assay type: functional; procedure, shortened: as §1
BT-549 = assay: Antiproliferative activity against human BT-549 cells assessed as cell growth inhibition at 10 uM incubated for 48 hrs by sulforhodamine B assay relative to control; assay type: functional; procedure, shortened: as §2
HOP-62 = assay: Antiproliferative activity against human HOP-62 cells assessed as cell growth inhibition at 10 uM incubated for 48 hrs by sulforhodamine B assay relative to control; assay type: functional
Procedure, shortened: (§3)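 NCI-60 one-dose prescreen at 10^-5 M. Cells grown in RPMI 1640 with 5% FBS and 2 mM glutamine, preincubated 24 h, then exposed 48 h at 37 °C. Adherent lines TCA-fixed, SRB-stained, A515 read. Growth percent relative to time-zero and control; negative values mean cell kill.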

UO-31 = assay: Antiproliferative activity against human UO-31 cells assessed as cell growth inhibition at 10 uM incubated for 48 hrs by sulforhodamine B assay relative to control; assay type: functional; procedure, shortened: as §1
U-251 = assay: Antiproliferative activity against human U-251 cells assessed as cell growth inhibition at 10 uM incubated for 48 hrs by sulforhodamine B assay relative to control; assay type: functional; procedure, shortened: as §1
Malme-3M = assay: Antiproliferative activity against human Malme-3M cells assessed as cell growth inhibition at 10 uM incubated for 48 hrs by sulforhodamine B assay relative to control; assay type: functional; procedure, shortened: as §1
HOP-92 = assay: Antiproliferative activity against human HOP-92 cells assessed as cell growth inhibition at 10 uM incubated for 48 hrs by sulforhodamine B assay relative to control; assay type: functional; procedure, shortened: as §3
ACHN = assay: Antiproliferative activity against human ACHN cells assessed as cell growth inhibition at 10 uM incubated for 48 hrs by sulforhodamine B assay relative to control; assay type: functional; procedure, shortened: as §2
MDA-MB-435 = assay: Antiproliferative activity against human MDA-MB-435 cells assessed as cell growth inhibition at 10 uM incubated for 48 hrs by sulforhodamine B assay relative to control; assay type: functional; procedure, shortened: as §1
MDA-MB-231 = assay: Antiproliferative activity against human MDA-MB-231 cells assessed as cell growth inhibition at 10 uM incubated for 48 hrs by sulforhodamine B assay relative to control; assay type: functional; procedure, shortened: as §1
MOLT-4 = assay: Antiproliferative activity against human MOLT-4 cells assessed as cell growth inhibition at 10 uM incubated for 48 hrs by sulforhodamine B assay relative to control; assay type: functional; procedure, shortened: as §1
HL-60 = assay: Antiproliferative activity against human HL-60 cells assessed as cell growth inhibition at 10 uM incubated for 48 hrs by sulforhodamine B assay relative to control; assay type: functional; procedure, shortened: as §3
HCT-15 = assay: Antiproliferative activity against human HCT-15 cells assessed as cell growth inhibition at 10 uM incubated for 48 hrs by sulforhodamine B assay relative to control; assay type: functional; procedure, shortened: as §3
RPMI-8226 = assay: Antiproliferative activity against human RPMI-8226 cells assessed as cell growth inhibition at 10 uM incubated for 48 hrs by sulforhodamine B assay relative to control; assay type: functional; procedure, shortened: as §1
SNB-19 = assay: Antiproliferative activity against human SNB-19 cells assessed as cell growth inhibition at 10 uM incubated for 48 hrs by sulforhodamine B assay relative to control; assay type: functional; procedure, shortened: as §1
PC-3 = assay: Antiproliferative activity against human PC-3 cells assessed as cell growth inhibition at 10 uM incubated for 48 hrs by sulforhodamine B assay relative to control; assay type: functional; procedure, shortened: as §1
HCT-116 = assay: Antiproliferative activity against human HCT-116 cells assessed as cell growth inhibition at 10 uM incubated for 48 hrs by sulforhodamine B assay relative to control; assay type: functional; procedure, shortened: as §3
SK-MEL-2 = assay: Antiproliferative activity against human SK-MEL-2 cells assessed as cell growth inhibition at 10 uM incubated for 48 hrs by sulforhodamine B assay relative to control; assay type: functional; procedure, shortened: as §1
MCF7 = assay: Antiproliferative activity against human MCF7 cells assessed as cell growth inhibition at 10 uM incubated for 48 hrs by sulforhodamine B assay relative to control; assay type: functional; procedure, shortened: as §1
SF-268 = assay: Antiproliferative activity against human SF-268 cells assessed as cell growth inhibition at 10 uM incubated for 48 hrs by sulforhodamine B assay relative to control; assay type: functional; procedure, shortened: as §1
SN12C = assay: Antiproliferative activity against human SN12C cells assessed as cell growth inhibition at 10 uM incubated for 48 hrs by sulforhodamine B assay relative to control; assay type: functional; procedure, shortened: as §1
UACC-62 = assay: Antiproliferative activity against human UACC-62 cells assessed as cell growth inhibition at 10 uM incubated for 48 hrs by sulforhodamine B assay relative to control; assay type: functional; procedure, shortened: as §1
SF-539 = assay: Antiproliferative activity against human SF-539 cells assessed as cell growth inhibition at 10 uM incubated for 48 hrs by sulforhodamine B assay relative to control; assay type: functional; procedure, shortened: as §1
HT-29 = assay: Antiproliferative activity against human HT-29 cells assessed as cell growth inhibition at 10 uM incubated for 48 hrs by sulforhodamine B assay relative to control; assay type: functional; procedure, shortened: as §1

For `CC(=O)c1ccc(-c2cn3ccnc3c(-c3ccc4ncn(C5CCCCC5)c4c3)n2)cc1`, which inhibition at 10 µM (NCI/ADR-RES) is on record?
The inhibition at 10 µM was 4.17%.

And the logD at 1.417 h [1]?
The logD at 1.417 h was 2.06.

What about the inhibition at 10 µM (T47D) of the same compound?
Its inhibition at 10 µM is 54.4%.

What about the inhibition at 10 µM (SK-MEL-5) of the same compound?
The inhibition at 10 µM was 24.8%.

What about the inhibition at 10 µM (MDA-MB-468) of the same compound?
The inhibition at 10 µM was 0.73%.

And the inhibition at 10 µM (NCI-H460)?
Its inhibition at 10 µM is 7.12%.

What about the inhibition at 10 µM (LOX IMVI) of the same compound?
Its inhibition at 10 µM is 14.5%.

What about the inhibition at 10 µM (CCRF-CEM) of the same compound?
Its inhibition at 10 µM is 1.1%.

What about the inhibition at 10 µM (NCI-H23) of the same compound?
Its inhibition at 10 µM is 8.6%.

And the inhibition at 10 µM (NCI-H522)?
The inhibition at 10 µM was 10.4%.

What about the inhibition at 10 µM (IGROV-1) of the same compound?
The inhibition at 10 µM was 19.1%.

And the inhibition at 10 µM (SR)?
The inhibition at 10 µM was 23.6%.

And the inhibition at 10 µM (NCI-H322M)?
The inhibition at 10 µM was 1.19%.

What about the inhibition at 10 µM (M14) of the same compound?
The inhibition at 10 µM was 3.43%.

And the inhibition at 10 µM (Hs-578T)?
The inhibition at 10 µM was 6.34%.

What about the inhibition at 10 µM (K562) of the same compound?
Its inhibition at 10 µM is 9.6%.

And the inhibition at 10 µM (OVCAR-8)?
The inhibition at 10 µM was 6.38%.

And the inhibition at 10 µM (KM12)?
Its inhibition at 10 µM is 11.7%.

What about the inhibition at 10 µM (BT-549) of the same compound?
Its inhibition at 10 µM is 4.68%.

What about the inhibition at 10 µM (HOP-62) of the same compound?
The inhibition at 10 µM was 7.41%.

And the inhibition at 10 µM (UO-31)?
The inhibition at 10 µM was 23.1%.

What about the inhibition at 10 µM (U-251) of the same compound?
Its inhibition at 10 µM is 3.02%.

What about the inhibition at 10 µM (Malme-3M) of the same compound?
The inhibition at 10 µM was 3.01%.

What about the inhibition at 10 µM (HOP-92) of the same compound?
Its inhibition at 10 µM is 25%.

And the inhibition at 10 µM (ACHN)?
Its inhibition at 10 µM is 4.32%.

And the inhibition at 10 µM (MDA-MB-435)?
The inhibition at 10 µM was 6%.

What about the inhibition at 10 µM (MDA-MB-231) of the same compound?
Its inhibition at 10 µM is 7.65%.

And the inhibition at 10 µM (MOLT-4)?
Its inhibition at 10 µM is 14.3%.

What about the inhibition at 10 µM (HL-60) of the same compound?
The inhibition at 10 µM was 2.65%.

And the inhibition at 10 µM (HCT-15)?
The inhibition at 10 µM was 18.8%.

What about the inhibition at 10 µM (RPMI-8226) of the same compound?
Its inhibition at 10 µM is 20.8%.

What about the inhibition at 10 µM (SNB-19) of the same compound?
Its inhibition at 10 µM is 3.96%.

And the inhibition at 10 µM (PC-3)?
Its inhibition at 10 µM is 17.9%.

What about the inhibition at 10 µM (HCT-116) of the same compound?
The inhibition at 10 µM was 15.8%.

What about the inhibition at 10 µM (SK-MEL-2) of the same compound?
The inhibition at 10 µM was 0.58%.

And the inhibition at 10 µM (MCF7)?
The inhibition at 10 µM was 12%.

What about the inhibition at 10 µM (SF-268) of the same compound?
The inhibition at 10 µM was 5.01%.

And the inhibition at 10 µM (SN12C)?
Its inhibition at 10 µM is 6.33%.

What about the inhibition at 10 µM (UACC-62) of the same compound?
Its inhibition at 10 µM is 18.5%.

And the inhibition at 10 µM (SF-539)?
Its inhibition at 10 µM is 2.82%.

And the inhibition at 10 µM (HT-29)?
Its inhibition at 10 µM is 9.2%.
